In series [1] the target is Lysozyme C (Gallus gallus) (UniProt P00698). Description: Renaturation of 0.1 mg/mL reduced hen egg white lysozyme assessed as maximum enzyme activity at 1 mM at pH 8 by Micrococcus lysodeikticus lysis-based enzyme assay in presence of 0.2 mM GSSG. More on the design: scale not given: the % may be the effect or the level left. In a few lines:
(§1)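 Reduced lysozyme (10 mg/mL) diluted 100-fold into deoxygenated renaturation buffer: 0.1 M bis tris propane–HCl (pH 7.0) or 0.1 M Tris–HCl (pH 8.0), 1 mM EDTA, 0.5 M Gdn HCl, thiol plus GSSG. Mixed by vortexing for 15 s, held at 25 °C. 20 µL aliquots taken at set times and assayed for recovery of enzymatic activity.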

Series [2] in a line: Solubility of the compound at pH 8. In kind it is physicochemical. Conditions: buffer.
Series [3] addresses Lysozyme C (Gallus gallus) (UniProt P00698). Description: Renaturation of 0.1 mg/mL reduced hen egg white lysozyme assessed as apparent rate of renaturation at 0.25 mM at pH 8 by Micrococcus lysodeikticus lysis-based enzyme assay in presence of 0.2 mM GSSG. A digest of the protocol: as §1
Series [4] shares this target. Description: Renaturation of 0.1 mg/mL reduced hen egg white lysozyme assessed as maximum enzyme activity at 0.25 mM at pH 8 by Micrococcus lysodeikticus lysis-based enzyme assay in presence of 0.2 mM GSSG. Also on record: scale not given: the % may be the effect or the level left. In a few lines:
as §1

Series [5] shares this target. Description: Renaturation of 0.1 mg/mL reduced hen egg white lysozyme assessed as apparent rate of renaturation at 1 mM at pH 8 by Micrococcus lysodeikticus lysis-based enzyme assay in presence of 0.2 mM GSSG. In a few lines: as §1
The target is the same in series [6]. Description: Renaturation of 1 mg/mL reduced hen egg white lysozyme assessed as maximum enzyme activity at 10 mM at pH 8 by Micrococcus lysodeikticus lysis-based enzyme assay in presence of 1 mM GSSG. Also on record: scale not given: the % may be the effect or the level left. In a few lines: (§2)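 Reduced lysozyme was dissolved in 0.1 M acetic acid with 6 M Gdn HCl (pH 2.5), brought to pH 7.0 or 8.0 with KOH, and set to 10 mg/mL by A280. It was then diluted 10-fold into deoxygenated buffer: 0.1 M bis tris propane–HCl or Tris–HCl, 1.25 M Gdn HCl, 1 mM EDTA, thiol plus GSSG. Final protein was 1 mg/mL, final Gdn HCl 1.7 M, 25 °C. Aliquots taken at intervals and assayed for activity. Errors are standard deviations.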

Series [7] can be described thus: Solubility of the compound in water. In kind it is physicochemical. The settings on record: buffer.
Series [8] concerns the target Lysozyme C (Gallus gallus) (UniProt P00698). Description: Renaturation of 1 mg/mL reduced hen egg white lysozyme assessed as apparent rate of renaturation at 10 mM at pH 7 by Micrococcus lysodeikticus lysis-based enzyme assay in presence of 1 mM GSSG. In a few lines: as §2
Series [9] shares this target. Description: Renaturation of 1 mg/mL reduced hen egg white lysozyme assessed as maximum enzyme activity at 10 mM at pH 7 by Micrococcus lysodeikticus lysis-based enzyme assay in presence of 1 mM GSSG. Also on record: scale not given: the % may be the effect or the level left. A digest of the protocol:
as §2

Series [10] shares this target. Description: Renaturation of 1 mg/mL reduced hen egg white lysozyme assessed as maximum enzyme activity at 20 mM at pH 8 by Micrococcus lysodeikticus lysis-based enzyme assay in presence of 1 mM GSSG. Also on record: scale not given: the % may be the effect or the level left. In a few lines: as §2
For series [11] the target is unchanged. Description: Renaturation of 1 mg/mL reduced hen egg white lysozyme assessed as apparent rate of renaturation at 10 mM at pH 7 by Micrococcus lysodeikticus lysis-based enzyme assay in presence of 0.5 mM GSSG. A digest of the protocol:
as §2

Series [12] has the same target. Description: Renaturation of 1 mg/mL reduced hen egg white lysozyme assessed as maximum enzyme activity at 10 mM at pH 7 by Micrococcus lysodeikticus lysis-based enzyme assay in presence of 0.5 mM GSSG. More on the design: scale not given: the % may be the effect or the level left. A digest of the protocol: as §2
The target is the same in series [13]. Description: Renaturation of 1 mg/mL reduced hen egg white lysozyme assessed as apparent rate of renaturation at 20 mM at pH 8 by Micrococcus lysodeikticus lysis-based enzyme assay in presence of 1 mM GSSG. In a few lines:
as §2

The target is the same in series [14]. Description: Renaturation of 1 mg/mL reduced hen egg white lysozyme assessed as apparent rate of renaturation at 10 mM at pH 8 by Micrococcus lysodeikticus lysis-based enzyme assay in presence of 1 mM GSSG. A digest of the protocol: as §2
Series [15] in a line: Dissociation constant, pKa of the compound. In kind it is physicochemical.
For series [16], the target named is Lysozyme C (Gallus gallus) (UniProt P00698). Description: Renaturation of 1 mg/mL reduced hen egg white lysozyme assessed as apparent rate of renaturation at 40 mM at pH 7 by Micrococcus lysodeikticus lysis-based enzyme assay in presence of 1 mM GSSG. A digest of the protocol: (§3)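 Reduced lysozyme prepared in 0.1 M acetic acid with 6 M Gdn HCl, pH 2.5, then neutralised to pH 7.0 or 8.0 with KOH and set to 10 mg/mL. Diluted 10-fold into deoxygenated buffer: 0.1 M bis tris propane–HCl (pH 7.0) or Tris–HCl (pH 8.0), 1 mM EDTA, thiol plus GSSG. Final 1 mg/mL protein, 1.7 M Gdn HCl, 25 °C. Aliquots taken over time, diluted and assayed for activity.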

Series [17] has the same target. Description: Renaturation of 1 mg/mL reduced hen egg white lysozyme assessed as maximum enzyme activity at 40 mM at pH 8 by Micrococcus lysodeikticus lysis-based enzyme assay in presence of 1 mM GSSG. More on the design: scale not given: the % may be the effect or the level left. In a few lines: as §3
Series [18] shares this target. Description: Renaturation of 1 mg/mL reduced hen egg white lysozyme assessed as apparent rate of renaturation at 40 mM at pH 8 by Micrococcus lysodeikticus lysis-based enzyme assay in presence of 1 mM GSSG. A digest of the protocol: as §3
Series [19] shares this target. Description: Renaturation of 1 mg/mL reduced hen egg white lysozyme assessed as maximum enzyme activity at 40 mM at pH 7 by Micrococcus lysodeikticus lysis-based enzyme assay in presence of 1 mM GSSG. Also on record: scale not given: the % may be the effect or the level left. A digest of the protocol: as §3
Series [20] shares this target. Description: Renaturation of 0.1 mg/mL reduced hen egg white lysozyme assessed as apparent rate of renaturation at 0.5 mM at pH 7 by Micrococcus lysodeikticus lysis-based enzyme assay in presence of 0.2 mM GSSG. A digest of the protocol:
as §1

For series [21] the target is unchanged. Description: Renaturation of 0.1 mg/mL reduced hen egg white lysozyme assessed as maximum enzyme activity at 0.5 mM at pH 7 by Micrococcus lysodeikticus lysis-based enzyme assay in presence of 0.2 mM GSSG. Also on record: scale not given: the % may be the effect or the level left. A digest of the protocol:
as §1

Series [22] has the same target. Description: Renaturation of 0.1 mg/mL reduced hen egg white lysozyme assessed as maximum enzyme activity at 3 mM at pH 8 by Micrococcus lysodeikticus lysis-based enzyme assay in presence of 0.2 mM GSSG. More on the design: scale not given: the % may be the effect or the level left. In a few lines:
as §1

The target is the same in series [23]. Description: Renaturation of 0.1 mg/mL reduced hen egg white lysozyme assessed as maximum enzyme activity at 3 mM at pH 7 by Micrococcus lysodeikticus lysis-based enzyme assay in presence of 0.2 mM GSSG. More on the design: scale not given: the % may be the effect or the level left. In a few lines:
as §1

Series [24] has the same target. Description: Renaturation of 0.1 mg/mL reduced hen egg white lysozyme assessed as apparent rate of renaturation at 3 mM at pH 7 by Micrococcus lysodeikticus lysis-based enzyme assay in presence of 0.2 mM GSSG. A digest of the protocol:
as §1

Series [25] has the same target. Description: Renaturation of 0.1 mg/mL reduced hen egg white lysozyme assessed as apparent rate of renaturation at 0.5 mM at pH 8 by Micrococcus lysodeikticus lysis-based enzyme assay in presence of 0.2 mM GSSG. A digest of the protocol: as §1
For series [26] the target is unchanged. Description: Renaturation of 0.1 mg/mL reduced hen egg white lysozyme assessed as apparent rate of renaturation at 3 mM at pH 8 by Micrococcus lysodeikticus lysis-based enzyme assay in presence of 0.2 mM GSSG. In a few lines:
as §1

Series [27] has the same target. Description: Renaturation of 0.1 mg/mL reduced hen egg white lysozyme assessed as maximum enzyme activity at 0.5 mM at pH 8 by Micrococcus lysodeikticus lysis-based enzyme assay in presence of 0.2 mM GSSG. Also on record: scale not given: the % may be the effect or the level left. A digest of the protocol: as §1
The nature of series [28]: Solubility of the compound at pH 7. In kind it is physicochemical. Conditions: buffer.
Series [29] deals with Lysozyme C (Gallus gallus) (UniProt P00698). Description: Renaturation of 0.1 mg/mL reduced hen egg white lysozyme assessed as apparent rate of renaturation at 2 mM at pH 7 by Micrococcus lysodeikticus lysis-based enzyme assay in presence of 0.2 mM GSSG. A digest of the protocol: as §1
The target is the same in series [30]. Description: Renaturation of 0.1 mg/mL reduced hen egg white lysozyme assessed as apparent rate of renaturation at 2 mM at pH 8 by Micrococcus lysodeikticus lysis-based enzyme assay in presence of 0.2 mM GSSG. A digest of the protocol: as §1
The target is the same in series [31]. Description: Renaturation of 0.1 mg/mL reduced hen egg white lysozyme assessed as maximum enzyme activity at 2 mM at pH 7 by Micrococcus lysodeikticus lysis-based enzyme assay in presence of 0.2 mM GSSG. Also on record: scale not given: the % may be the effect or the level left. A digest of the protocol: as §1
Series [32] shares this target. Description: Renaturation of 0.1 mg/mL reduced hen egg white lysozyme assessed as maximum enzyme activity at 2 mM at pH 8 by Micrococcus lysodeikticus lysis-based enzyme assay in presence of 0.2 mM GSSG. More on the design: scale not given: the % may be the effect or the level left. In a few lines:
as §1

For series [33] the target is unchanged. Description: Renaturation of 1 mg/mL reduced hen egg white lysozyme assessed as apparent rate of renaturation at 20 mM at pH 7 by Micrococcus lysodeikticus lysis-based enzyme assay in presence of 1 mM GSSG. In a few lines: as §2
Series [34] shares this target. Description: Renaturation of 1 mg/mL reduced hen egg white lysozyme assessed as maximum enzyme activity at 20 mM at pH 7 by Micrococcus lysodeikticus lysis-based enzyme assay in presence of 1 mM GSSG. More on the design: scale not given: the % may be the effect or the level left. A digest of the protocol:
as §2

Each structure is given as a SMILES string. Converted amounts (≈) assume the structure as drawn.

One may read the solubility as how much of the substance goes into solution per volume. Broadly, the pKa is the negative logarithm of the acid dissociation constant.

Sequence of Lysozyme C (Gallus gallus) (P00698 whole entry): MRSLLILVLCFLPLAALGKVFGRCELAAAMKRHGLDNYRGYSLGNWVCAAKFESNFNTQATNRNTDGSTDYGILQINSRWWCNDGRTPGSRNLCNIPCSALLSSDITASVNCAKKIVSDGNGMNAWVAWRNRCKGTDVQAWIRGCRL

As for `O=C(OCCOCCOCCS)c1ccccc1`, the Activity in series [1] was 2%; in [3], 0.028 min⁻¹; in series [4], 68%; in series [5], 0.012 min⁻¹. In addition, the solubility in series [2] worked out at 2000 µM (≈ 541 µg/mL).

Consider `C[N+](C)(CCCCCC[N+](C)(C)Cc1ccc(S)cc1)Cc1ccc(S)cc1.[Br-].[Br-]`, for which the Activity in series [6] came out at 78%; in [8] it was 0.011 min⁻¹; in series [9], 74%; in series [10], 49%; in series [11] it was 0.013 min⁻¹; in [12] it was 70%. The Activity was 0.017 min⁻¹ in series [13] and 0.016 min⁻¹ in [14]. Besides, the solubility result in [7] is “soluble”.

As for `N[C@@H](CS)C(=O)O` [CYSTEINE], the pKa in series [15] was 8.7.

As to `C[N+](C)(C)Cc1ccc(S)cc1`, the Activity in [16] is 0.017 min⁻¹; in [17], 81%; in series [18], 0.018 min⁻¹; in [19], 82%.

In the case of `O=C(OCCOCCOCCOCCS)c1ccccc1S`, the Activity in [20] was 0.008 min⁻¹; in [21] it was 85%; in series [22] it was 27%; in series [23], 2%; in series [24], 0.01 min⁻¹; in [25], 0.061 min⁻¹. In addition, the Activity in series [26] amounted to 0.023 min⁻¹; in series [27], 76%.

As for `O=C(OCCOCCOCCOCCS)c1ccc(S)cc1`, the Activity in series [20] came out at 0.038 min⁻¹; in series [21], 39%; in series [22] it was 43%; in [23], 36%; in series [24], 0.045 min⁻¹; in series [25] it was 0.087 min⁻¹. Also, the Activity was 0.072 min⁻¹ in [26] and 73% in [27].

With `O=C(OCCOCCOCCS)c1ccccc1S`, the Activity was determined as 0.013 min⁻¹ in series [20]; 55% in series [21]; 0.001 min⁻¹ in [29]; 0.009 min⁻¹ in [30]; 19% in [31]; 62% in series [32]. Besides, the Activity in series [25] was found to be 0.041 min⁻¹; in series [27], 58%. The solubility in series [28] stood at 4000 µM (≈ 1210 µg/mL).

`O=C(OCCOCCS)c1ccc(S)cc1`: the Activity was 9% in series [22], 0.072 min⁻¹ in series [25], 0.08 min⁻¹ in series [26] and 53% in series [27].

Regarding `C[N+](C)(CCC[N+](C)(C)Cc1ccc(S)cc1)Cc1ccc(S)cc1.[Br-].[Br-]`, the Activity was 0.015 min⁻¹ in series [33]; 77% in series [17]; 0.023 min⁻¹ in series [18]; 0.012 min⁻¹ in series [8]; 86% in [34]; 83% in [9]. Moreover, the Activity in [10] came to 88%; in series [13], 0.022 min⁻¹. In addition, in [7], the solubility entry is “soluble”.

For the molecule `OCCS` [2-MERCAPTOETHANOL], the pKa in series [15] is 9.6.

Consider `O=C(OCCOCCOCCS)c1ccc(S)cc1`, for which the Activity amounted to 0.025 min⁻¹ in series [20]; 57% in series [21]; 16% in [22]; 23% in [23]; 0.02 min⁻¹ in [24]; 0.076 min⁻¹ in series [25]. The Activity in series [26] is 0.1 min⁻¹; in [27], 63%.
